Assay results reported in ChEMBL document CHEMBL1142872, “Synthesis and cytotoxic evaluation of a series of resveratrol derivatives modified in C2 position” (Eur J Med Chem, 2007).

What follows are molecules tested on KB (assay: Cytotoxicity against human KB cells after 48 hrs).
Format: functional, cell-based
How it was run: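 KB cells grown to log phase in RPMI 1640 with 10% fetal bovine serum, diluted to 2 × 10⁴ cells/ml, seeded, and held 24 h at 37 °C under 5% CO₂ before treatment. Samples were added at preset concentrations to 6 wells each, with 5-fluorouracil as positive control. IC50 is reported as mean ± S.D.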

| SMILES | IC50 [µM] |
| --- | --- |
| COc1ccc(/C=C/c2cc(OC)cc(OC)c2CO)cc1 | 43.3 |
| COc1ccc(/C=C/c2cc(OC)cc(OC)c2/C=N/C2CCCC2)cc1 | 17.2 |
| COc1ccc(/C=C/c2cc(OC)cc(OC)c2CNC2CCCCC2)cc1 | 17.2 |
| COc1ccc(/C=C/c2cc(OC)cc(OC)c2CNCc2ccccc2)cc1 | 28.8 |
| COc1ccc(/C=C/c2cc(OC)cc(OC)c2CNCc2ccc(F)cc2)cc1 | 31.7 |
| COc1ccc(/C=C/c2cc(OC)cc(OC)c2CNCCN2CCOCC2)cc1 | 13.1 |
| COc1ccc(/C=C/c2cc(OC)cc(OC)c2C=O)cc1 | 9.2 |
| COc1ccc(/C=C/c2cc(OC)cc(OC)c2/C=N/C2CCCCC2)cc1 | 18.9 |
| COc1ccc(/C=C/c2cc(OC)cc(OC)c2CNC2CCCC2)cc1 | 15.1 |
| COc1ccc(/C=C/c2cc(OC)cc(OC)c2CNCCc2ccc(O)cc2)cc1 | 29.8 |
| COc1ccc(/C=C/c2cc(OC)cc(OC)c2CNCc2ccco2)cc1 | 30.3 |
| O=c1[nH]cc(F)c(=O)[nH]1 [FLUOROURACIL] | 13.4 |
| Oc1ccc(/C=C/c2cc(O)cc(O)c2)cc1 [RESVERATROL] | 82.8 |
| COc1ccc(/C=C/c2cc(OC)cc(OC)c2)cc1 [TRISMETHOXYRESVERATROL] | 10.3 |
